# In ChEMBL document CHEMBL4251758, “Small Molecule Inhibition of MicroRNA miR-21 Rescues Chemosensitivity of Renal-Cell Carcinoma to Topotecan” (J Med Chem, 2018):
# Active and inactive are the calls of the source. No cut-off for these calls is given here.
# System: A498
# Test: Induction of apoptosis in human A498 cells assessed as increase in caspase-3/7 activity at 1 uM after 24 hrs by Caspase-Glo 3/7 assay relative to control
# Type: functional
# Details: not given
row,SMILES,fold change (FC)
1,CC[C@@]1(O)C(=O)OCc2c1cc1n(c2=O)Cc2cc3c(CN(C)C)c(O)ccc3nc2-1 [TOPOTECAN],3

# System: microRNA 21
# Test: Inhibition of miR-21 RNA (unknown origin) transfected in human HeLa cells at 0.1 to 1000 nM after 48 hrs by Bright-Glo luciferase reporter gene assay
# Type: cell-based
# Details: not given
row,SMILES,inhibition
1,CC[C@@]1(O)C(=O)OCc2c1cc1n(c2=O)Cc2cc3c(CN(C)C)c(O)ccc3nc2-1 [TOPOTECAN],inactive

# System: not listed separately
# Test: Stabilization of pre-miR-21 RNA (unknown origin) assessed as increase in melting temperature at 10 uM by UV-spectrophotometric analysis
# Details: not given
# Method in brief: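 Melting-curve analysis of precursor miR-21 RNA run with test compound, with DMSO as the reference condition and tobramycin (10 μM) as a positive control for RNA binding and stabilisation. Read-out is the shift in melting temperature of pre-miR-21 relative to the DMSO sample.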
row,SMILES,ΔTm [°C]
1,NC[C@H]1O[C@H](O[C@H]2[C@H](O)[C@@H](O[C@H]3O[C@H](CO)[C@@H](O)[C@H](N)[C@H]3O)[C@H](N)C[C@@H]2N)[C@H](N)C[C@@H]1O,19

# System: A498
# Test: Inhibition of colony formation of human A498 cells after 2 weeks by crystal violet staining-based microscopic analysis
# Type: functional, cell-based
# Details: A498, 336 h
# Method in brief: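 A498 cells, 10,000 per well, seeded in 0.45% low-melt agarose in DMEM over a 0.7% agarose base layer, containing increasing compound concentrations or DMSO (0.1% final), in triplicate. For combinations, the inhibitor was held at 10 μM. After 2 weeks, colonies were stained with 0.1% crystal violet and imaged by z-stack microscopy. Colony counts were normalized to DMSO; IC50 from sigmoidal fit.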
row,SMILES,IC50 [nM]
1,CC[C@@]1(O)C(=O)OCc2c1cc1n(c2=O)Cc2cc3c(CN(C)C)c(O)ccc3nc2-1 [TOPOTECAN],2000

# System: microRNA 21
# Test: Inhibition of miR-21 RNA in human HeLa cells harboring miR-21 binding sequence in 3'-UTR of firefly luciferase gene assessed as increase in luciferase expression incubated for 48 hrs by Bright-Glo luciferase reporter gene assay relative to control
# Type: cell-based
# Details: not given
# Method in brief: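 HeLa-miR21-Luc stable line (miR-21 site in the firefly luciferase 3′-UTR), 1000 cells per well. Compound or DMSO (0.1% final) added after overnight attachment, in triplicate, for 48 h. Bright-Glo luminescence was normalized to XTT viability (450 nm) and expressed as fold change relative to DMSO. At least three independent experiments.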
row,SMILES,fold change (FC)
1,c1ccc(-n2cc(-c3nc(-c4cccs4)no3)nn2)cc1,1.41
2,COc1cccc(-n2nnc(-c3nnc(-c4cccs4)o3)c2N)c1,2.68
3,CN(C)c1cccc(-n2nnc(-c3nc(-c4cccs4)no3)c2N)c1,2.56
4,C#CCOc1cccc(-n2nnc(-c3nc(-c4cccs4)no3)c2N)c1,1.61
5,Nc1c(-c2nc(-c3cccs3)no2)nnn1-c1ccc(CO)cc1,2.14
6,COc1cccc(-n2nnc(-c3nc(-c4ccco4)no3)c2N)c1,2.19
7,CC(=O)c1cccc(-n2nnc(-c3nc(-c4cccs4)no3)c2N)c1,2.46
8,Nc1c(-c2nc(-c3cccs3)no2)nnn1-c1cccc(O)c1,2.19
9,COc1ccc(-c2noc(-c3nnn(-c4cccc(/C(C)=N/O)c4)c3N)n2)cc1,1.51
10,Nc1c(-c2nc(-c3cccs3)no2)nnn1-c1cccc(CO)c1,1.67
11,COc1cc(OC)cc(-n2nnc(-c3nc(-c4cccs4)no3)c2N)c1,2.3
12,Nc1c(-c2nc(-c3cccs3)no2)nnn1-c1ccccc1CO,2.23
13,COc1ccccc1-n1nnc(-c2nc(-c3cccs3)no2)c1N,2.02
14,CCOc1ccc(-c2noc(-c3nnn(-c4cccc(/C(C)=N/O)c4)c3N)n2)cc1,3.14
15,CCc1cccc(-n2nnc(-c3nc(-c4cccs4)no3)c2N)c1,1.63
16,COc1cccc(-n2nnc(-c3nc(-c4cccs4)no3)c2N)c1,2.84
17,CC(C)c1cccc(-n2nnc(-c3nc(-c4cccs4)no3)c2N)c1,1.82
18,CC(C)c1cccc(-n2nnc(-c3nnc(-c4cccs4)o3)c2N)c1,1.72

row,SMILES,fold change (FC)
1,Nc1c(-c2nc(-c3cccs3)no2)nnn1-c1cccc(-c2ccccc2)c1,1.06
2,COc1cccc(-n2nnc(-c3nc(-c4ccccn4)no3)c2N)c1,2.23
3,C/C(=N\O)c1cccc(-n2nnc(-c3nc(-c4cccs4)no3)c2N)c1,4.54
4,COc1cccc(-n2nnc(-c3nc(-c4ccccc4)no3)c2N)c1,2.19
5,Nc1c(-c2nc(-c3cccs3)no2)nnn1-c1cccc(C(F)(F)F)c1,1.08
6,Cc1cccc(-n2nnc(-c3nc(-c4cccs4)no3)c2N)c1C,1.89
7,Nc1c(-c2nc(-c3cccs3)no2)nnn1-c1cccc(F)c1,1.93
8,Nc1c(-c2nc(-c3cccs3)no2)nnn1-c1cccc(OC(F)(F)F)c1,1.4
9,Fc1cccc(-n2cc(-c3nc(-c4cccs4)no3)nn2)c1,1.7
10,Nc1c(-c2nc(-c3cccs3)no2)nnn1-c1ccccc1,1.01
11,C/C(=N\O)c1cccc(-n2nnc(-c3nc(-c4ccc(O)cc4)no3)c2N)c1,1.98
12,COc1cccc(-n2cc(-c3nc(-c4cccs4)no3)nn2)c1,2.2
13,Nc1c(-c2nc(-c3cccs3)no2)nnn1-c1ccc2ccccc2c1,1.39
14,C=CCOc1ccc(-c2noc(-c3nnn(-c4cccc(/C(C)=N/O)c4)c3N)n2)cc1,2.96
15,Nc1c(-c2nnc(-c3cccs3)o2)nnn1-c1cccc(F)c1,1.6
16,C#CCOc1ccc(-n2nnc(-c3nc(-c4cccs4)no3)c2N)cc1,1.47
17,C/C(=N\O)c1cccc(-n2nnc(-c3nc(-c4ccc(OC(C)C)cc4)no3)c2N)c1,1.19
18,Nc1c(-c2nc(-c3cccs3)no2)nnn1-c1cccc(C(=O)c2ccccc2)c1,1.82
